Experimental data published in PubChem BioAssay.
Active and inactive are the calls of the source.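 The calls were made as follows, unless noted: active = viability at or below 10% of carrier control in both of two separate runs; inconclusive = viability at or below 10% in only one of the two runs; inactive = the rest.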

Experiments:
[1] = SK-BR-3 cell growth inhibitors, pilot screen, 24 h, human (AID 572); details: SK-BR-3 viability, CellTiter-Glo luminescence, at 10 µM, stronger effect = lower value;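 also: compound exposure lasted between 18 and 24 h rather than exactly 24 h; 100% = carrier-treated control wells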
[2] = HUVEC growth inhibition – cell-based, human, primary screen (AID 575;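 active = viability at or below 30% in both replicate assays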;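 also: 100% = median of untreated cell wells with 0.1% DMSO on each plate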); details: HUVEC proliferation, CellTiter-Glo luminescence, 72 h; at 10 µM; stronger effect = lower value
How it was run: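 Test system: HUVEC primary cells. Quantity: 1250 endothelial cells in each well. Dosing: single-point 10 µM, DMSO 0.1% final. Incubation: 72 h treatment at 37 °C. Measured by: CTG luminescence. Control set: DMSO cell controls and MePR drug controls. Plate: collagen-coated 384-well format.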

[3] = growth inhibitors of H69AR lung tumor, primary screen, human, duplicate replicates (AID 580;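 active = viability at or under a set limit in both replicates, limit being median viability minus 3 SD, cut at about 48% in these data, passing the limit was not always enough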;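 also: 100% = mean luminescence of untreated wells and 0% = no signal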); details: H69AR lung tumor cells viability, ATP luminescence, 72 h; at 10 µM; stronger effect = lower value
[4] = reversal of MRP1-mediated doxorubicin resistance, pilot screen, H69AR cells, doxorubicin co-treatment (AID 601;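 active = viability loss from added drug above about 55%, and viability with drug at most 40%, in both replicates, limit read from the data, passing the limit was not always enough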); details: CellTiter-Glo, 72 h, at 10 µM; for differential viability (reversal): stronger effect = higher value
[5] = 384-well plate pilot, post-Golgi transport modulator project, inhibition of yeast transport mutant growth (AID 636; in the data active = inhibition above about 31%); details: absorbance 615 nm, about 18 h, stronger effect = higher value
[6] = growth suppression of yeast trafficking mutant, preliminary HTS, modulators of trafficking downstream of Golgi apparatus project, 1536-format plate, OD 615 nm (AID 637; in the data active = inhibition above about 30%); details: yeast transport mutant growth, absorbance 615 nm, 18 h; stronger effect = higher value
[7] = H69AR cells + 2 uM doxorubicin, measured here: viability with 2 uM doxorubicin, stronger effect = lower value
[8] = H69AR cells, compound alone cytotoxicity

SMILES	viability [1]	viability [2]	viability [3]	differential viability (reversal) ([4]; H69AR cells + 2 uM doxorubicin)	viability [4, 7]	viability [4, 8]	inhibition [5]	inhibition [6]
COc1ccc(S(=O)(=O)Nc2ccccc2OC)cc1C	107% (inactive)	93.8% (inactive)	83.1% (inactive)	-7.08% (inactive)	90.2%	83.1%	0% (inactive)	0.82% (inactive)
O=C(c1cccc2c1C(=O)N(Cc1cccnc1)C2)N1CCN(c2ccccc2)CC1	127% (inactive)	97.3% (inactive)	93.3% (inactive)	3.83% (inactive)	89.5%	93.3%	-4.93% (inactive)	-1.09% (inactive)
CCC(C(=O)OCCN(CC)CC)c1ccccc1 (centres undefined)	114% (inactive)	86.8% (inactive)	86.7% (inactive)	-0.8% (inactive)	87.5%	86.7%	-1.56% (inactive)	2.33% (inactive)
O=C(C1CCCN(S(=O)(=O)c2cccc3nonc23)C1)N1CCC(Cc2ccccc2)CC1 (centres undefined)	103% (inactive)	34.9% (inactive)	71.3% (inactive)	16% (inactive)	55.2%	71.3%	-4.21% (inactive)	-7.17% (inactive)
CC(=O)c1c(C)nn(C(C)CC(=O)O)c1C (centres undefined)	113% (inactive)	97.8% (inactive)	97.5% (inactive)	8.11% (inactive)	89.3%	97.5%	-1.95% (inactive)	-4.75% (inactive)
COC(=O)c1sc(N)c(C(=O)OC)c1COC(=O)C1CC(=O)N(Cc2ccco2)C1 (centres undefined)	84% (inactive)	103% (inactive)	72.8% (inactive)	-6.05% (inactive)	78.9%	72.8%	-4.19% (inactive)	-2.18% (inactive)
COc1ccc(-n2nnnc2SCC(=O)c2ccc(O)c(O)c2)cc1	74% (inactive)	58.6% (inactive)	34.7% (active)	-41.9% (inactive)	76.6%	34.7%	-5.89% (inactive)	-1.45% (inactive)
COc1ccccc1CC(=O)NCC1CCCO1 (centres undefined)	110% (inactive)	113% (inactive)	99% (inactive)	8.34% (inactive)	90.7%	99%	-8.13% (inactive)	-4.55% (inactive)
O=C(Nc1ccc2c(c1)nc1n2CCN(Cc2ccccc2)C1)c1cccs1	76.5% (inactive)	88.7% (inactive)	80.2% (inactive)	-12.4% (inactive)	92.6%	80.2%	-5.89% (inactive)	6.19% (inactive)
COC(=O)c1[nH]c2ccc(C)cc2c1NC(=O)CN1CCN(C(=O)c2ccccc2)CC1	130% (inactive)	94% (inactive)	78.4% (inactive)	33.4% (inactive)	44.9%	78.4%	-4.67% (inactive)	-0.36% (inactive)
O=C(O)/C=C/c1ccc(O)c(O)c1	94% (inactive)	69% (inactive)	97.9% (inactive)	5.39% (inactive)	92.5%	97.9%	-0.39% (inactive)	1% (inactive)
C=CCNC(=O)c1ccc(Cl)cc1Cl	108% (inactive)	92.8% (inactive)	97% (inactive)	4.47% (inactive)	92.6%	97%	-3.9% (inactive)	-1.48% (inactive)
O=C(Nc1ccccc1C(=O)NCCCn1ccnc1)c1ccccc1	81% (inactive)	94.4% (inactive)	96.8% (inactive)	9.21% (inactive)	87.6%	96.8%	-6.62% (inactive)	-8% (inactive)
COc1ccccc1N1CCN(CC(O)COc2cccc3ccccc23)CC1 (centres undefined)	83% (inactive)	74.9% (inactive)	77.4% (inactive)	-13.3% (inactive)	90.7%	77.4%	-1.3% (inactive)	-1.5% (inactive)
CCOC(=O)c1[nH]c(CSc2nnc(-c3ccncc3)n2CCOC)c(C(=O)OCC)c1C	94% (inactive)	96.7% (inactive)	94.8% (inactive)	4.23% (inactive)	90.6%	94.8%	-5.19% (inactive)	1.31% (inactive)
Cc1ccc(Cl)cc1N1CCN(C(=O)CN2C(=O)c3cccc4cccc2c34)CC1	94.5% (inactive)	66.6% (inactive)	72.1% (inactive)	-4.18% (inactive)	76.3%	72.1%	-4.42% (inactive)	3.65% (inactive)
O=C(NCC12CC3CC(C1)CC(CNC(=O)N1CCCC1)(C3)C2)N1CCCC1	78% (inactive)	90.1% (inactive)	84.8% (inactive)	-4.64% (inactive)	89.5%	84.8%	-10.3% (inactive)	1.77% (inactive)
Cc1nc2cc(C(=O)O)ccc2n1-c1ccc(F)cc1F	120% (inactive)	94.3% (inactive)	101% (inactive)	7.17% (inactive)	93.7%	101%	-4.42% (inactive)	2.62% (inactive)
